Our source for the viability, differential viability (reversal) and inhibition values is PubChem BioAssay.

The term viability denotes a read-out of living cells in per cent, often relative to untreated cells. For orientation: inhibition means the change of the read-out against control, counted positive when it falls.

Test [1] in a line: HUVEC growth inhibition – cell-based, human, primary screen (AID 575;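 active = viability at or below 30% in both replicate assays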;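 note: 100% = median of untreated cell wells with 0.1% DMSO on each plate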). Conditions: HUVEC proliferation, CellTiter-Glo luminescence, 72 h; at 10 µM; stronger effect = lower value. The method, boiled down: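 Assay system: primary human umbilical vein endothelial cells / Buffer or medium: endothelial basal medium with 2% FBS plus growth supplements / Compound dosing: one dose, 10 µM final, 0.1% DMSO / Timing: 72 h treatment at 37 °C / Signal: CTG luminescence / Benchmarks: 32 DMSO-only cell-control wells (high), 32 MePR drug-control wells (low) per plate / Plate: collagen-coated 384-well format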
A general note: In ATP-based viability assays light output follows the ATP content of the culture.

Test [2] can be described thus: growth inhibitors of H69AR lung tumor, primary screen, human, duplicate replicates (AID 580).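 Note: 100% = mean luminescence of untreated wells and 0% = no signal.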 Particulars: H69AR lung tumor cells viability, ATP luminescence, 72 h; at 10 µM; stronger effect = lower value.
Test [3] is described as follows: reversal of MRP1-mediated doxorubicin resistance, pilot screen, H69AR cells, doxorubicin co-treatment (AID 601;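 active = viability loss from added drug above about 55%, and viability with drug at most 40%, in both replicates, limit read from the data, passing the limit was not always enough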). Conditions: CellTiter-Glo, 72 h, at 10 µM; for differential viability (reversal): stronger effect = higher value.
Test [4] is described as follows: 384-well plate pilot, post-Golgi transport modulator project, inhibition of yeast transport mutant growth (AID 636; in the data active = inhibition above about 31%). Particulars: absorbance 615 nm, about 18 h, stronger effect = higher value.
The nature of test [5]: growth suppression of yeast trafficking mutant, preliminary HTS, modulators of trafficking downstream of Golgi apparatus project, 1536-format plate, OD 615 nm (AID 637; in the data active = inhibition above about 30%). Particulars: yeast transport mutant growth, absorbance 615 nm, 18 h; stronger effect = higher value.
Where [6] appears, read: H69AR cells + 2 uM doxorubicin, measured here: viability with 2 uM doxorubicin, stronger effect = lower value.
The mark [7] stands for this setting: H69AR cells, compound alone cytotoxicity.

Calls of active or inactive are those of the source.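 Rule for the calls, unless noted: active = viability at or under a set limit in both replicates, limit being median viability minus 3 SD (cut at about 48% in these data, passing the limit was not always enough); inconclusive = at or under the limit in just one replicate; inactive = at or above the limit in both replicates.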

Consider `CCOc1ccccc1N(CC(=O)N1CCOCC1)S(=O)(=O)c1ccccc1`, for which the viability in test [1] was 108% (inactive); in test [2], 99% (inactive); in test [3] (setting [6]) it was 97.8%; in test [3] (setting [7]), 99%. In addition, in test [3] (H69AR cells + 2 uM doxorubicin), the differential viability (reversal) was 1.18% (inactive). For the same molecule, the inhibition in test [4] is 2.8% (inactive); in test [5], -4.76% (inactive).

`CN1CCCC(OC(=O)c2ccc3c(c2)OCCO3)C1` (configuration not stated): the viability in test [1] is 103% (inactive); in test [2], 106% (inactive); in test [3] (setting [6]), 86.7%; in test [3] (setting [7]), 106%. In addition, the differential viability (reversal) in test [3] (H69AR cells + 2 uM doxorubicin) was 19.1% (inactive). In addition, the results for the inhibition in test [4] and in test [5] were -4.4% (inactive) and -2.06% (inactive), respectively.

As for `CN(C)c1ccnc(NCc2ccccc2)c1C#N`, the viability in test [1] is 92.7% (inactive); in test [2], 85.8% (inactive); in test [3] (setting [6]), 79.5%; in test [3] (setting [7]), 85.8%. Besides, the differential viability (reversal) in test [3] (H69AR cells + 2 uM doxorubicin) is 6.29% (inactive). Also, the inhibition in test [4] was -4.53% (inactive); in test [5] it was 4.6% (inactive).

Take `Cc1cc(C)n(Cc2nc3ccccc3n2C)n1`: the viability in test [1] is 92.9% (inactive); in test [2], 99% (inactive); in test [3] (setting [6]), 90.9%; in test [3] (setting [7]), 99%. The differential viability (reversal) in test [3] (H69AR cells + 2 uM doxorubicin) was 8.18% (inactive). Also, the results for the inhibition in test [4] and in test [5] were 0.52% (inactive) and 4.92% (inactive), respectively.

Regarding `Cc1cc(C)c(S(=O)(=O)N(C)CC(N)=O)c(C)c1`, the viability was 95% (inactive) in test [1], 91.7% (inactive) in test [2], 104% in test [3] (setting [6]) and 91.7% in test [3] (setting [7]). Moreover, the differential viability (reversal) in test [3] (H69AR cells + 2 uM doxorubicin) is -12.6% (inactive). Besides, the inhibition in test [4] was 2.37% (inactive); in test [5] it was -4.13% (inactive).

As for `CC(=O)Nc1ccc2nc(-c3cccnc3)[nH]c2c1`, the viability is 98.6% (inactive) in test [1], 80.7% (inactive) in test [2], 92% in test [3] (setting [6]) and 80.7% in test [3] (setting [7]). Also, the differential viability (reversal) in test [3] (H69AR cells + 2 uM doxorubicin) was -11.3% (inactive). The inhibition in test [4] is 3.51% (inactive); in test [5], 11.1% (inactive).

As for `CCOc1cc(S(=O)(=O)NCc2ccc3c(c2)OCO3)ccc1F`, the viability in test [1] was 95.4% (inactive); in test [2], 97.9% (inactive); in test [3] (setting [6]) it was 93.5%; in test [3] (setting [7]), 97.9%. The differential viability (reversal) in test [3] (H69AR cells + 2 uM doxorubicin) is 4.41% (inactive). Further, the inhibition in test [4] was -4.8% (inactive); in test [5], 4.76% (inactive).

Regarding `Cc1ccc(N2CCN(C(=O)c3ccccc3)CC2)c(C)c1`, the viability in test [1] was 114% (inactive); in test [2], 91.1% (inactive); in test [3] (setting [6]) it was 84.4%; in test [3] (setting [7]), 91.1%. Also, the differential viability (reversal) in test [3] (H69AR cells + 2 uM doxorubicin) is 6.71% (inactive). For the same molecule, the inhibition is -7.33% (inactive) in test [4] and 5.4% (inactive) in test [5].

In the case of `Nc1nc(NCc2ccco2)nn1-c1ccccc1`, the viability in test [1] was 98% (inactive); in test [2], 96.7% (inactive); in test [3] (setting [6]), 80.9%; in test [3] (setting [7]) it was 96.7%. Besides, in test [3] (H69AR cells + 2 uM doxorubicin), the differential viability (reversal) was 15.7% (inactive). Also, the inhibition is -7.07% (inactive) in test [4] and 6.03% (inactive) in test [5].

Consider `Cn1c(SCc2c(F)cccc2Cl)nnc1-c1cccs1`, for which the viability in test [1] is 112% (inactive); in test [2] it was 87.9% (inactive); in test [3] (setting [6]), 77.6%; in test [3] (setting [7]) it was 87.9%. Moreover, the differential viability (reversal) in test [3] (H69AR cells + 2 uM doxorubicin) was 10.2% (inactive). Also, the inhibition in test [4] is -1.33% (inactive); in test [5], -5.87% (inactive).

On to `O=C(c1cnn2c1NC(c1ccco1)CC2C(F)(F)F)N1CCN(c2cccc(Cl)c2)CC1` (configuration not stated), for which the viability in test [1] was 48.7% (inactive); in test [2] it was 9.38% (active); in test [3] (setting [6]), 70.8%; in test [3] (setting [7]), 9.38%. The differential viability (reversal) in test [3] (H69AR cells + 2 uM doxorubicin) is -61.4% (inactive). In addition, the figures for the inhibition in test [4] and in test [5] were -6% (inactive) and -2.22% (inactive), respectively.

For `CCOc1ccccc1N1CCN(S(=O)(=O)c2cccc3nsnc23)CC1`, the viability was 84.1% (inactive) in test [1], 86.1% (inactive) in test [2], 81.4% in test [3] (setting [6]) and 86.1% in test [3] (setting [7]). In addition, the differential viability (reversal) in test [3] (H69AR cells + 2 uM doxorubicin) was 4.72% (inactive). The inhibition was 0.26% (inactive) in test [4] and 10.9% (inactive) in test [5].

With `Cc1ccc(CCSCC(=O)O)cn1`, the viability in test [1] was 109% (inactive); in test [2], 101% (inactive); in test [3] (setting [6]), 98.3%; in test [3] (setting [7]), 101%. In addition, the differential viability (reversal) in test [3] (H69AR cells + 2 uM doxorubicin) is 2.9% (inactive). Besides, the inhibition in test [4] was -2.4% (inactive); in test [5] it was 0.16% (inactive).

For the molecule `COc1ccc(N2CCN(c3oc(COc4ccccc4)nc3C#N)CC2)cc1`, the viability in test [1] was 84.1% (inactive); in test [2], 101% (inactive); in test [3] (setting [6]), 103%; in test [3] (setting [7]), 101%. Besides, the differential viability (reversal) in test [3] (H69AR cells + 2 uM doxorubicin) is -2.02% (inactive). The figures for the inhibition in test [4] and in test [5] were -5.19% (inactive) and 0.95% (inactive), respectively.

On to `Nc1nc(-c2ccc(Cl)cc2)nn1C(=O)c1cccnc1`, for which the viability in test [1] is 98.2% (inactive); in test [2], 96.4% (inactive); in test [3] (setting [6]), 95.5%; in test [3] (setting [7]) it was 96.4%. In addition, the differential viability (reversal) in test [3] (H69AR cells + 2 uM doxorubicin) is 0.94% (inactive). The inhibition in test [4] was 0.13% (inactive); in test [5] it was 4.29% (inactive).

On to `CN1CCN(CC#CCC(O)(c2ccccc2)C2CCCC2)CC1` (configuration not stated), for which the viability in test [1] was 102% (inactive); in test [2], 91.7% (inactive); in test [3] (setting [6]), 90.5%; in test [3] (setting [7]) it was 91.7%. In test [3] (H69AR cells + 2 uM doxorubicin), the differential viability (reversal) is 1.13% (inactive). The inhibition in test [4] is -6.4% (inactive); in test [5], -2.38% (inactive).

Take `Cc1ccc(NC(=O)c2ccccc2F)nc1`: the viability in test [1] is 68.1% (inactive); in test [2] it was 90.9% (inactive); in test [3] (setting [6]), 97.2%; in test [3] (setting [7]), 90.9%. In addition, the differential viability (reversal) in test [3] (H69AR cells + 2 uM doxorubicin) was -6.37% (inactive). The inhibition was -4.93% (inactive) in test [4] and 1.11% (inactive) in test [5].

Turning to `CC(OC1=CC(=O)CCC1)C(=O)c1ccccc1` (configuration not stated), the viability in test [1] was 102% (inactive); in test [2] it was 108% (inactive); in test [3] (setting [6]), 89.8%; in test [3] (setting [7]), 108%. In addition, the differential viability (reversal) in test [3] (H69AR cells + 2 uM doxorubicin) is 18% (inactive). Besides, the figures for the inhibition in test [4] and in test [5] were -2.6% (inactive) and -0.48% (inactive), respectively.

Regarding `O=C(Nc1ccccc1C(=O)N1CCOCC1)C1CCC(=O)N1C1CCCC1` (configuration not stated), the viability in test [1] is 108% (inactive); in test [2], 95% (inactive); in test [3] (setting [6]), 95.7%; in test [3] (setting [7]), 95%. Moreover, the differential viability (reversal) in test [3] (H69AR cells + 2 uM doxorubicin) was -0.755% (inactive). Also, the inhibition is -8.8% (inactive) in test [4] and -3.97% (inactive) in test [5].

Consider `COC(=O)C1=C(CSCc2ccco2)NC(=O)NC1c1cc(C)ccc1C` (configuration not stated), for which the viability was 98.4% (inactive) in test [1], 82.5% (inactive) in test [2], 92% in test [3] (setting [6]) and 82.5% in test [3] (setting [7]). Also, the differential viability (reversal) in test [3] (H69AR cells + 2 uM doxorubicin) is -9.46% (inactive). The inhibition in test [4] was -1.47% (inactive); in test [5], -1.43% (inactive).

As for `O=C(c1cc(-c2cccc(O)c2)on1)N1CCN(C(c2ccccc2)c2ccccc2)CC1`, the viability in test [1] was 98.8% (inactive); in test [2] it was 26.8% (active); in test [3] (setting [6]), 22.4%; in test [3] (setting [7]) it was 26.8%. The differential viability (reversal) in test [3] (H69AR cells + 2 uM doxorubicin) was 4.38% (inactive). Also, the results for the inhibition in test [4] and in test [5] were 0.26% (inactive) and -3.5% (inactive), respectively.
